According to ChEMBL document CHEMBL5260830, “Breakthroughs in neuroactive steroid drug discovery” (Bioorg Med Chem Lett, 2018):
pEC50, pIC50: −log10 of the molar value. In brackets after ≈: the same amount, converted by molar mass.

How the values were obtained:
[1] = Inhibition of NMDA induced calcium increase in Sprague-Dawley rat Cortical neuron; type: functional, cell-based, Cortical neurone
Rattus norvegicus = assay: Neuroprotective activity against transient middle cerebral artery occlusion induced cerebral infraction Sprague-Dawley rat model assessed as decrease in cerebral infraction volume at 12 mg/kg, ip and measured after 7 days by TTC staining based assay; type: functional; set-up: scale not given: the % may be the effect or the level left; conditions: time 7 day
[2] = Inhibition of NMDA current in Sprague-Dawley rat Cortical neuron; type: functional, cell-based; conditions: cortical neurone
Mus musculus [3] = organism: Mus musculus; assay: Anticonvulsant activity in 6-Hz induced seizure mouse model assessed as protection against 6-Hz induced seizure; type: functional
Outline: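 Tonic currents recorded from voltage-clamped ([…]) dentate gyrus granule cells of wild-type female mice. Value is fold potentiation of the mean normalized tonic response to 1 µM GABA, from four to eight cells per steroid and concentration. Anticonvulsant ED50 determined in the mouse 6-Hz psychomotor seizure model.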

[4] = biological target: GABA-A receptor; anion channel (Homo sapiens) (UniProt P14867+P47870+P18507+P28472+P48169+Q99928+Q9UN88+P34903+O00591+O14764+Q8N1C3+P18505+P78334+P47869+P31644+Q16445); assay: Potentiation of NAS mediated GABA (unknown origin) tonic effect assessed as fold potentiation; type: protein-complex assay; conditions: filed as activator
[5] = biological target: GABA-A receptor; anion channel; assay: Displacement of [35S]-TBPS from rat synaptosomes GABAA receptor incubated for 90 mins by liquid scintillation counting method; type: subcellular, Synaptosome
[6] = biological target: GABA-A receptor; anion channel; assay: Displacement of [35S]-TBPS GABAA receptor in Wistar rat brain membrane incubated for 60 mins by competitive binding assay; type: cell membranes
[7] = biological target: Glutamate NMDA receptor; GRIN1/GRIN2B (Homo sapiens, UniProt Q05586+Q13224); assay: Inhibition of GluN1/GluN2B NMDA receptor (unknown origin) expressed in HEK293 cells; type: cell-based
Outline: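 Potency measured in HEK293 cells transfected with rat GluN1 and GluN2B subunits.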

[8] = Permeability coefficient across apical to basolateral side in human Caco-2 cells assessed as drug recovery at pH 7.4; type: ADME, cell-based; conditions: Caco-2, pH 7.4, read-out: Drug recovery
[9] = Permeability coefficient across apical to basolateral side in human Caco-2 cells at pH 7.4; type: ADME, cell-based; conditions: Caco-2, pH 7.4, read-out: permeability
[10] = Therapeutic index, ratio of AD50 for mouse to MED for anxiolytic activity in mouse assessed as increase in time spent in open arm by elevated plus maze test; type: toxicity; conditions: read-out: TI
Outline: (§1)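 Mice were dosed orally. Anxiolytic activity was tested in the elevated plus maze and reported as minimum effective dose. Anticonvulsant activity was tested against pentylenetetrazole-induced seizures and reported as ED50. Therapeutic indices were given for the anxiolytic and anticonvulsant read-outs against a preliminary mouse safety measure.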

[11] = Solubility of the compound in 45% HPbetaCD; type: physicochemical
[12] = biological target: T1, GABA-A receptor; alpha-1/beta-2/gamma-2 (Homo sapiens, UniProt P14867+P18507+P47870); assay: Positive allosteric modulation of human GABAA alpha1beta2gamma2 receptor expressed in Xenopus laevis oocytes by two-microelectrode voltage-clamp assay; type: cell-based, Oocyte
T1 sequence (P14867 whole entry): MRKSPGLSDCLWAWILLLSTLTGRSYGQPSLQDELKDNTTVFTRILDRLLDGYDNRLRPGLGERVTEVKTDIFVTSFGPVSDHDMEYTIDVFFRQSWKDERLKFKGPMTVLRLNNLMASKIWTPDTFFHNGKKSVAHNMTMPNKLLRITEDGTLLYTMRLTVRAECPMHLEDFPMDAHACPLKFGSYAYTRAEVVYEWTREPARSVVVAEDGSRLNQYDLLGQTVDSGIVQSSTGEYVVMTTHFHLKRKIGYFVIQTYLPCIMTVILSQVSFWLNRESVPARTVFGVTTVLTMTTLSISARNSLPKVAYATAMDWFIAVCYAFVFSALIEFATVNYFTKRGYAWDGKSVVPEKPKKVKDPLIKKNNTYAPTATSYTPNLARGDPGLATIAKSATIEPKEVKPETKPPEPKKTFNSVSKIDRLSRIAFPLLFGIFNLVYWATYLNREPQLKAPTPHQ
T1 sequence (P47870 whole entry): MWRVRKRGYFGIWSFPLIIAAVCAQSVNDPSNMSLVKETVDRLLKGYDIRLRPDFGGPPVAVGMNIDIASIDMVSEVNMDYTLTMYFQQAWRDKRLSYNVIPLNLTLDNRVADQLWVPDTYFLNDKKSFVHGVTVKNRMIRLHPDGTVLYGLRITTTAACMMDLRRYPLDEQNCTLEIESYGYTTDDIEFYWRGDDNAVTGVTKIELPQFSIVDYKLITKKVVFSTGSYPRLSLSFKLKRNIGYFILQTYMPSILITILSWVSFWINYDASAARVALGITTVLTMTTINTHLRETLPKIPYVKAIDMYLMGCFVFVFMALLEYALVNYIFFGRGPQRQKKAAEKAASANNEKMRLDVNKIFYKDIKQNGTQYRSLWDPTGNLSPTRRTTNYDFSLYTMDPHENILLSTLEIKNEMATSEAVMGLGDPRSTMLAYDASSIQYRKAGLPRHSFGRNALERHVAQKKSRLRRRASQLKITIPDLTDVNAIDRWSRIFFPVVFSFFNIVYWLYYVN
T1 sequence (P18507 whole entry): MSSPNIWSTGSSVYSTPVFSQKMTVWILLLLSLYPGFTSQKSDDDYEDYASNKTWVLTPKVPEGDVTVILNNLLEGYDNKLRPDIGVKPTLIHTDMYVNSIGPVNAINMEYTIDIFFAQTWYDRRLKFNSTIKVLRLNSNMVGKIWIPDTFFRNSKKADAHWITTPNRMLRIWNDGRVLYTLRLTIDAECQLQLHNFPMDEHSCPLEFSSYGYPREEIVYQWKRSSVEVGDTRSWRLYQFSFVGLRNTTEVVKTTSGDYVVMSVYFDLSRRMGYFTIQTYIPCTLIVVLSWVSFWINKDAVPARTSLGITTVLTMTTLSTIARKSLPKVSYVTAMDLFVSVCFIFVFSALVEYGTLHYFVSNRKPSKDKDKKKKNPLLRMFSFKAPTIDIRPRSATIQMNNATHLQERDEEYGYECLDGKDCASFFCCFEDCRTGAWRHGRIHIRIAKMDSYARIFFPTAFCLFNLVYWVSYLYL
Outline: (§2)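 PAM activity measured as EC50 in Xenopus oocytes expressing α1β2γ2L or α2β1γ2L GABAA receptors.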

Mus musculus [13] = assay: Anticonvulsant activity in PTZ induced mouse administered orally; type: functional; conditions: route po; outline: as §1
Mus musculus [14] = organism: Mus musculus; assay: Anxiolytic activity in mouse assessed as increase in time spent in open arm by elevated plus maze test; type: functional; conditions: read-out: MED; outline: as §1
[15] = biological target: T2, Gamma-aminobutyric acid receptor subunit alpha-2/beta-1/gamma-2 (Homo sapiens, UniProt P18505+P18507+P47869); assay: Positive allosteric modulation of human GABAA alpha2beta1gamma2 receptor expressed in Xenopus laevis oocytes by two-microelectrode voltage-clamp assay; type: cell-based, Oocyte; outline: as §2
T2 sequence (P18507 whole entry): T1 sequence (P18507 whole entry)
T2 sequence (P18505 whole entry): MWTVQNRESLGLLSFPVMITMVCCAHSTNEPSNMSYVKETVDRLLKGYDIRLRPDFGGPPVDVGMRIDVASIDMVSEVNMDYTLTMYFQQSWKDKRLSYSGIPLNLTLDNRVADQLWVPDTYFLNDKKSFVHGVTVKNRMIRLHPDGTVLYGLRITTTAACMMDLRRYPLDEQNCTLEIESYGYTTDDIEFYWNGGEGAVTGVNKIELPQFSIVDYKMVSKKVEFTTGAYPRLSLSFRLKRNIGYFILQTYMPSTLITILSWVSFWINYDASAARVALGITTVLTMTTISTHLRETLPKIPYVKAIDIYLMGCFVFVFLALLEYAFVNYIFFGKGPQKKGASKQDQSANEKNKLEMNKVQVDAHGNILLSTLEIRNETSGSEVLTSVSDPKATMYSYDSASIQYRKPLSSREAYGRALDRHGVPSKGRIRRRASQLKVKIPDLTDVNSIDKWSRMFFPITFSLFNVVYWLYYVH
T2 sequence (P47869 whole entry): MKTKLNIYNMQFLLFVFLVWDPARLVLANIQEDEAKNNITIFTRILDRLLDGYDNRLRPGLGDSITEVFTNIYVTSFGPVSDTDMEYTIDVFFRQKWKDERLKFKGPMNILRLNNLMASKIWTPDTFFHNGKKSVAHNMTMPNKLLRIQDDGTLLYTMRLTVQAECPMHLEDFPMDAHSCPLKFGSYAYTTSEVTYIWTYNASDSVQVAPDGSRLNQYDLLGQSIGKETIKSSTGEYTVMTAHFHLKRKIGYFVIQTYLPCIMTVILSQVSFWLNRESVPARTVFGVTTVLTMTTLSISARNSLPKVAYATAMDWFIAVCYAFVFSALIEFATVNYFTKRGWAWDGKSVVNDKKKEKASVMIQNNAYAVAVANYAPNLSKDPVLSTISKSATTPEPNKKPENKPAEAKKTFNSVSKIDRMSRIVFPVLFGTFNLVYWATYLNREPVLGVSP

[16] = Therapeutic index, ratio of AD50 for mouse to ED50 for anticonvulsant activity in PTZ induced mouse administered orally; type: toxicity; conditions: in vivo, route po, read-out: TI; outline: as §1

Glutamate NMDA receptor; GRIN1/GRIN2B, sequence (Q13224 whole entry, other chains not shown): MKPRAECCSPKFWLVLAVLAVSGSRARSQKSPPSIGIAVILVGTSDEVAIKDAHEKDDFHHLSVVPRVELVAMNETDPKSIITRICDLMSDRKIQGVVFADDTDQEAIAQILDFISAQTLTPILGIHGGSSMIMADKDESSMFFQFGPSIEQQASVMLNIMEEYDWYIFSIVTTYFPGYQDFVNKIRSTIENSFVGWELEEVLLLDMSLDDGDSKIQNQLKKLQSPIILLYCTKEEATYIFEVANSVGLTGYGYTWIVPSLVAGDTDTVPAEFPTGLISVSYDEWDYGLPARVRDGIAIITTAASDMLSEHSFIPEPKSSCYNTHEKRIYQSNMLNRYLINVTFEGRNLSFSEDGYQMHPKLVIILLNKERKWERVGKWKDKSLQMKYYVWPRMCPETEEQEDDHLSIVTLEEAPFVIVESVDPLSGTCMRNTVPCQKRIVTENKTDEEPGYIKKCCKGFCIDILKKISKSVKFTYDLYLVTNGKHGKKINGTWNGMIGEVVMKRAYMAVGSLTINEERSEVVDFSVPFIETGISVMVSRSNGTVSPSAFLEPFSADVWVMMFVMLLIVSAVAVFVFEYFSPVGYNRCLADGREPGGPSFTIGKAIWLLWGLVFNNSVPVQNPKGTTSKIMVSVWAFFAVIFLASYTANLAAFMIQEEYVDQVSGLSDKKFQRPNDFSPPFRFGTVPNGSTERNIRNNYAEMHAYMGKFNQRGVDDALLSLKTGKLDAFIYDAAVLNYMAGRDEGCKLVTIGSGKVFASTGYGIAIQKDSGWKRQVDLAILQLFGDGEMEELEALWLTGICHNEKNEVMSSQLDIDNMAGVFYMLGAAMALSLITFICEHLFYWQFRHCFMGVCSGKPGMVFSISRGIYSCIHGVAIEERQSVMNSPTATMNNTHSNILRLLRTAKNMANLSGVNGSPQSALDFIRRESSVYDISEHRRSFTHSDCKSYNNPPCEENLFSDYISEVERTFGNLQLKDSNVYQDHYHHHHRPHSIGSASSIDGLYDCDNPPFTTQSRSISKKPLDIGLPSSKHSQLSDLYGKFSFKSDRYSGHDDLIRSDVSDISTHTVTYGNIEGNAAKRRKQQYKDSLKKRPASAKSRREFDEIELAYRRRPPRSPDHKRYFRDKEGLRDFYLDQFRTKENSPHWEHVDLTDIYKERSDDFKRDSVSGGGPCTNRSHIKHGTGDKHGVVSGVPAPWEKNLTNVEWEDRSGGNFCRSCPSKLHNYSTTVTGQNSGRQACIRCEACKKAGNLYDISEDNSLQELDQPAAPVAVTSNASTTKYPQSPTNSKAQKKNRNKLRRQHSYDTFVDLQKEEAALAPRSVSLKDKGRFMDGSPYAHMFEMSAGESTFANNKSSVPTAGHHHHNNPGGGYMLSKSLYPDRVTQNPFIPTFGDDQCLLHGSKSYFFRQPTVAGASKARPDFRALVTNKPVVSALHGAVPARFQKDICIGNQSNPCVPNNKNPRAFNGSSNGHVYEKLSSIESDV

## C=C(C)CC[C@@H](C)[C@H]1CC[C@H]2[C@@H]3C[C@@H](O)[C@@]4(O)C[C@H](O)CC[C@]4(CO)[C@H]3CC[C@]12C
[1]; Rattus norvegicus, Sprague-Dawley, Cortical neurone
  pIC50: 5.11
[1]; cortical neurone
  pIC50: 4.99
Rattus norvegicus
  Activity: 30%
[2]
  pIC50: 4.99

## CC(=O)[C@H]1CC[C@H]2[C@@H]3CC[C@@H]4C[C@H](O)CC[C@]4(C)[C@H]3CC[C@]12C [ELTANOLONE]
Mus musculus [3]
  ED50: 7.7 mg/kg
[4]
  fold change (FC): 2.24

## CC(=O)[C@H]1CC[C@H]2[C@@H]3CC[C@@H]4C[C@H](O)C[C@@H]5O[C@H](C[C@]12C)[C@@H]3[C@]45C
[5]
  pIC50: 6.31

## C[C@]12CC[C@@H](O)C[C@@H]1CC[C@@H]1[C@@H]2CC[C@]2(C)[C@@H](C(=O)CO)CC[C@@H]12
Mus musculus [3]
  ED50: 5 mg/kg
[4]
  fold change (FC): 3.52

## CC(=O)[C@H]1CC[C@H]2[C@@H]3CC[C@H]4C[C@@H]5O[C@@H]5C[C@]4(C)[C@H]3CC[C@]12C
[6]
  pIC50: 6.59

## CC(=O)[C@H]1CC[C@H]2[C@@H]3CC[C@H]4C[C@H](O)C[C@H]5O[C@H](C[C@]12C)[C@@H]3[C@]45C
[5]
  pIC50: 7.03

## C[C@@]12CCC[C@H]1[C@@H]1CC[C@@H]3C[C@H](NC(=O)[C@@H](N)CC(=O)O)CC[C@]3(C)[C@H]1CC2
[7]
  pIC50: 6.00
[8]
  recovery: < 50%
[9]
  Papp A→B: 0.22 ×10⁻⁶ cm/s

## C[C@@]12CCC[C@H]1[C@@H]1CC[C@@H]3C[C@H](NC(=O)O)CC[C@]3(C)[C@H]1CC2
[7]
  pIC50: 4.66

## CC(=O)[C@H]1CC[C@H]2[C@@H]3C[C@H]4OC[C@@]5(CC[C@@H](O)CC45)[C@H]3CC[C@]12C (stereo not given in full)
[5]
  pIC50: 6.85

## COCC(=O)[C@H]1CC[C@H]2[C@@H]3CC[C@H]4C[C@@H]5O[C@@H]5C[C@]4(C)[C@H]3CC[C@]12C
[6]
  pIC50: 6.20

## CC(=O)[C@H]1CC[C@H]2[C@@H]3CC[C@H]4C[C@H](O)CC[C@]4(C)[C@H]3CC[C@]12C [BREXANOLONE]
[5]
  pIC50: 7.07
Mus musculus [3]
  ED50: 4.2 mg/kg
[4]
  fold change (FC): 4.36

## C[C@@]12CCC[C@H]1[C@@H]1CC[C@@H]3C[C@H](NC(=O)[C@@H](N)CCC(=O)O)CC[C@]3(C)[C@H]1CC2
[7]
  pIC50: 5.85
[8]
  recovery: < 50%
[9]
  Papp A→B: 0.22 ×10⁻⁶ cm/s

## COCCC(CO)(CCOC)C(=O)[C@H]1CC[C@H]2[C@@H]3CC[C@H]4C[C@@H]5O[C@@H]5C[C@]4(C)[C@H]3CC[C@]12C
[6]
  pIC50: 5.30

## CC(=O)[C@H]1CC[C@H]2[C@@H]3CCC4=C[C@H](O)C[C@@H]5O[C@H](C[C@]12C)[C@@H]3[C@]45C
[5]
  pIC50: 7.14

## CC(=O)[C@H]1CC[C@H]2[C@@H]3CC[C@H]4C[C@H](O)CC[C@]4(C)[C@H]3C(=O)C[C@]12C [ALFAXALONE]
Mus musculus [3]
  ED50: 8.8 mg/kg
[4]
  fold change (FC): 1.98

## CC(=O)[C@H]1CC[C@H]2[C@@H]3CC[C@H]4C[C@@H](O)CC[C@]4(C)[C@H]3CC[C@]12C [SEPRANOLONE]
Mus musculus [3]
  ED50: > 100 mg/kg
[4]
  fold change (FC): 0.76

## C[C@@]12CCC[C@H]1[C@@H]1CC[C@@H]3C[C@H](NC(=O)CC(=O)O)CC[C@]3(C)[C@H]1CC2
[7]
  pIC50: 4.81

## CC(=O)[C@H]1CC[C@H]2[C@@H]3CC[C@H]4C[C@](C)(O)CC[C@]4(C)[C@H]3CC[C@]12C [GANAXOLONE]
Mus musculus [3]
  ED50: 1.5 mg/kg
[10]
  selectivity ratio: 3.3
[11]
  solubility: 20 mM (≈ 6650 µg/mL)
[12]
  pEC50: 6.70
Mus musculus [13]
  ED50: 23 mg/kg
Mus musculus [14]
  minimal effective dose: 20 mg/kg
[15]
  pEC50: 7.00
[4]
  fold change (FC): 3.47
[16]
  selectivity ratio: 3

## CC(=O)[C@H]1CC[C@H]2[C@@H]3CC[C@@H]4C[C@H](OC(=O)[C@@H](N)CCC(=O)O)CC[C@]4(C)[C@H]3CC[C@]12C
[7]
  pIC50: 4.29
